SENP8 block-1 – human SENP8 protease inhibitors, primary screen, biochemical, fluorescence, Nedd8 protein substrate, uHTS. Sentrin-specific protease 8 (Homo sapiens), Q96LD8. recombinant SENP8. inhibition, % at 20 µM. 360,000 tested, 0.64% active. AID 602440, 2012; in the data active means inhibition mostly above about 40%, no sharp cut-off; inactive means mostly below about 27%
Target sequence (Q96LD8 whole entry, looked up): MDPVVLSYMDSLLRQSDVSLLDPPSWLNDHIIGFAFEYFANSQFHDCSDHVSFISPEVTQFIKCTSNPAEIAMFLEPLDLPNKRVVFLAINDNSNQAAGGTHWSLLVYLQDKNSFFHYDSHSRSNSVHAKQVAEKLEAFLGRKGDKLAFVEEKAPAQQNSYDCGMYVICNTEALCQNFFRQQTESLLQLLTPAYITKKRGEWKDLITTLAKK
SENP6 block – SENP6 protease inhibitors, primary screen, biochemical, luminescence, uHTS; 330,000 tested, 1.8% active; inhibition, % at 10 µM; AID 2599, 2010; Recombinant SENP6 catalytic domain, aminoluciferin luminescence;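 active means inhibition above about 50% at the single tested dose, limit read from the data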;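 further: plate controls were DMSO wells with enzyme for no effect and DMSO wells lacking enzyme for full effect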
SENP8 block-2 – SENP8 protease inhibitors, primary screen, biochemical, luminescence | Sentrin-specific protease 8 (Homo sapiens), Q96LD8 | purified SENP8, Z-RLRGG-aminoluciferin cleavage | inhibition, % at 10 µM | 330,000 tested, 1.2% active; in the data active means inhibition above about 50%
SENP7 block – SENP7 protease inhibitors, primary screen, biochemical, luminescence, uHTS. Sentrin-specific protease 7 (Homo sapiens), Q9BQF6. recombinant SENP7, Z-RLRGG-aminoluciferin luminescence, 40 min. inhibition, % at 5 µM. 330,000 tested, 1.5% active. AID 434973, 2010;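 active means inhibition above about 50% at the single test dose, limit read from the data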;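 further: plate controls were DMSO with enzyme for no effect and no enzyme buffer wells for full effect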
Platelet DG rel – inhibitors of platelet dense granule secretion, primary screen, cell-based, MLPCN, human platelets | human platelet-rich plasma, SFLLRN dense granule ATP release, luminescence | inhibition, %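 (compounds screened at 7.5 µM in platelet-rich plasma)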 | 300,000 tested, 0.22% active | AID 1663, 2009;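 active means mean replicate score, as percent of positive control, at or above 50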
SENP1 FRET inh – human SENP1 catalytic domain inhibitors, primary screen, biochemical, FRET, uHTS; recombinant SENP1 catalytic domain, CyPet-SUMO1-YPet FRET cleavage; inhibition, % at 10 µM; Sentrin-specific protease 1 (Homo sapiens), Q9P0U3; AID 624204, 2012; 360,000 tested, 0.21% active;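 active means inhibition at least 30% at 10 µM, raw YFP signal under a set limit, fluorescence ratio 0.5 to 1.5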;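 further: 0% = enzyme with DMSO and 100% = no enzyme wells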
Target sequence (Q9P0U3 419-644 limits assumed): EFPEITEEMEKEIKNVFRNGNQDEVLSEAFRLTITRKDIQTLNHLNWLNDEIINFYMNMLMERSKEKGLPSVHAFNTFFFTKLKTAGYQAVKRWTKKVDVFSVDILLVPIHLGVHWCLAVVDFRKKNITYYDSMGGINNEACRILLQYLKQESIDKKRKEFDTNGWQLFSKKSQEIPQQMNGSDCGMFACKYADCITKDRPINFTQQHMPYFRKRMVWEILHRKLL
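Material – human SENP1 catalytic domain · Input – SENP1 enzyme, 20 pM final · Compound dosing – single concentration of 10 µM compound, 0.5% DMSO final · Timing – enzyme reaction for 50 min at room temperature, dark · Measured by – FRET fluorescence in CFP and YFP emission channels · Control set – no-enzyme wells low, DMSO-plus-enzyme wells high control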
Starred values were filed as active, the others as inactive; i = inactive; . = not tested or not shown. Compounds with a hit are over-represented: about 2.6% of the library has one in this group of screens.

SMILES	SENP8 block-1	SENP6 block	SENP8 block-2	SENP7 block	Platelet DG rel	SENP1 FRET inh
CN(C)c1ccccc1	2	.	.	.	.	3
FC(F)(F)c1ccc(-c2ccc3c(c2)CNCc2cnnn2-3)cc1	9	.	.	.	.	0
O=C(c1ccco1)N1Cc2ccccc2-n2nncc2C1	23	.	.	.	.	1
Clc1ccccc1NC1=NCCCS1	14	8	9	-2	9	1
NC(Cc1ccc(Cl)cc1)c1csc(Nc2ncccn2)n1 (stereo unspecified)	8	.	.	.	.	-1
CCCC(=O)NC1=C(N2CC2)C(=O)C(NC(=O)CCC)=C(N2CC2)C1=O	66*	.	.	.	.	4
COc1cccc(N2C(=O)NC(=O)/C(=C/c3ccc([N+](=O)[O-])s3)C2=O)c1	48*	44	25	5	12	9
CN(Cc1cccc(-c2ccncc2)c1)C(=O)Oc1ccccc1Cc1ccccc1	7	.	.	.	.	0
CC(=O)Nc1ccc(OC(=O)N(C)c2ccccc2)cc1	15	11	1	0	53*	-2
Cc1ccc(S(=O)(=O)c2nc(-c3ccccc3Cl)oc2N(C)C2CCN(C)CC2)cc1	-113	-17	-5	-3	.	1
c1cc2c(cc1-c1ccc3c(c1)OCO3)CNCc1cnnn1-2	-237	.	.	.	.	2
COc1cc([N+](=O)[O-])c2ncccc2c1[N+](=O)[O-]	30	.	.	.	.	2
c1ccc(-c2[nH]c[n+](CC3CO3)c2-c2ccccc2)cc1 (stereo unspecified)	.	-2	-2	2	.	.
COC(=O)Cn1cc(C=C2C(=O)NC(=O)NC2=O)c2ccccc21	29	-2	-8	-20	-15	1
COC(=O)C1C=C2c3cccc4[nH]cc(c34)CC2N(C)C1 (stereo unspecified)	.	54*	38	18	.	.
NCCc1cc(O)c(O)cc1O	36*	.	.	.	.	4
CCN(CC)c1ccc(/C=C2\C(=O)NC(=S)N(C)C2=O)o1	30	42	19	10	16	86*
O=c1c2ccccc2[se]n1-c1ccccc1	-11	72*	61*	58*	-4	-1
CCOc1ccc2nc(N=Nc3c(O)[nH]c(=O)[nH]c3=O)sc2c1	45*	0	3	-2	4	3
Nc1c(C(=O)NC2CCCC2)c2nc3ccccc3nc2n1CC1CCCO1 (stereo unspecified)	i	92*	93*	90*	-1	-18
CCNc1nc(Cl)nc(NC(C)C)n1	11	8	3	2	56*	0
C[C@]12CC[C@@H]3c4ccc(O)c(O)c4CC[C@H]3[C@@H]1CC[C@@H]2O	45*	-2	13	4	3	-1
COc1ccc(N2C(=O)NC(=O)/C(=C\c3ccc([N+](=O)[O-])s3)C2=O)cc1	44*	19	26	14	1	13
Cc1c(C(=O)N2CCC3(CC2)OCCO3)oc2ccc(S(=O)(=O)N3CCCCC3)cc12	8	-4	-4	-5	-2	1
C=C1C(=O)[C@@]23C[C@H]4[C@@H]5[C@@]6(C)CCC[C@@]57[C@@H]2[C@@H](O)[C@@H]1C[C@H]3[C@H]7N4C6	0	2	-6	-3	3	4
CCCOC(=O)c1c(N)n(Cc2cccs2)c2nc3ccccc3nc12	-284	5	-2	-2	0	-73
COc1cccc(N2C(=O)NC(=O)/C(=C/c3ccc4c(c3)Cc3ccccc3-4)C2=O)c1	-32	-12	-12	2	0	-2
O=P(/C=C1\OCc2ccccc21)(Oc1ccccc1)Oc1ccccc1	4	.	.	.	.	0
N#CC(C#N)=NNc1ccc(S(N)(=O)=O)cc1	44*	5	-4	3	5	3
O=C1C(=O)c2ccccc2-c2ccccc21	108*	97*	93*	97*	1	1
